Active and inactive are the calls of the source. No cut-off for these calls is given here.
Tests used:
Canis familiaris [1] = assay: Uroselectivity was determined by measuring effective dose required for 20 mmHg increase of mean arterial pressure (MAP) in vivo in dog; assay type: functional, Canis lupus familiaris, Artery
Summary of the method: (§1)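 Dog model recording intraurethral pressure (IUP) and mean arterial pressure (MAP) simultaneously. Increasing iv doses given, maximal effect of each dose taken. Doses giving a 5 mmHg rise in IUP (ED Δ5) or 20 mmHg rise in MAP (ED Δ20) were calculated, in nmol/kg ± SEM, n ≥ 4 (2 or 3 where footnoted).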

[2] = target: T1, Alpha-1B adrenergic receptor (Mesocricetus auratus, UniProt P18841); assay: In vitro binding affinity towards alpha-1B adrenergic receptor of hamster clone in radioligand binding assay; assay type: single protein
T1 sequence (P18841 whole entry): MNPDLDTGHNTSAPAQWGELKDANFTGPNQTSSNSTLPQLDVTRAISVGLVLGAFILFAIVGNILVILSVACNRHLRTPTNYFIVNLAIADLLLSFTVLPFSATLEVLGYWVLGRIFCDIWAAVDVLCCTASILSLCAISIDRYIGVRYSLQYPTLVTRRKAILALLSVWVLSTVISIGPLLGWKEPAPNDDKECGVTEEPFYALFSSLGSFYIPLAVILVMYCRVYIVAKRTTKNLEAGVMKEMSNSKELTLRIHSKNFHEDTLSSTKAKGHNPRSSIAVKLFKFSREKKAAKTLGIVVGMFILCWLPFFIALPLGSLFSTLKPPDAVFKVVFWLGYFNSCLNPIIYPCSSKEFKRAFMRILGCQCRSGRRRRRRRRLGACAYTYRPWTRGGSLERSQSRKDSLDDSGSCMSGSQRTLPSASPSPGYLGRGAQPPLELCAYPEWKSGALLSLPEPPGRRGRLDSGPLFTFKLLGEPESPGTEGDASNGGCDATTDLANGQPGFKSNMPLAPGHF
Summary of the method: (§2)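 Radioligand binding at α1 subtypes: α1A from rat submaxillary gland, α1B hamster clone, α1D rat clone. Run essentially per an earlier method.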

[3] = target: T2, Alpha-2B adrenergic receptor (Rattus norvegicus, UniProt P19328); assay: In vitro binding affinity towards alpha-2B adrenergic receptor of rat neonatal lung in radioligand binding assay
T2 sequence (P19328 whole entry): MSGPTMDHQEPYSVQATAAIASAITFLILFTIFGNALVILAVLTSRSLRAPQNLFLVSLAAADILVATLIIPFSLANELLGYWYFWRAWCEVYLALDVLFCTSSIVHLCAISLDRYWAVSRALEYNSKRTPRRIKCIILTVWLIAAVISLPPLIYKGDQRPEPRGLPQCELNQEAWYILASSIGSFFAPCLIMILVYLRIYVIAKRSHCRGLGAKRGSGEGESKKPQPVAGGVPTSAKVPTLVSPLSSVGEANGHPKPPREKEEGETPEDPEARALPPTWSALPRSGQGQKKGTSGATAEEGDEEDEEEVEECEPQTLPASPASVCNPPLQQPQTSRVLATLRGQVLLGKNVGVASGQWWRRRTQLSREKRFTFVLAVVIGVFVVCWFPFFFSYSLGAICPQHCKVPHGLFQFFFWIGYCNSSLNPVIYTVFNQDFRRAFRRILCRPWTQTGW

[4] = target: T3, Alpha-1D adrenergic receptor (Rattus norvegicus, UniProt P23944); assay: In vitro binding affinity towards alpha-1D adrenergic receptor of rat clone in radioligand binding assay; summary of the method: as §2
T3 sequence (P23944 whole entry): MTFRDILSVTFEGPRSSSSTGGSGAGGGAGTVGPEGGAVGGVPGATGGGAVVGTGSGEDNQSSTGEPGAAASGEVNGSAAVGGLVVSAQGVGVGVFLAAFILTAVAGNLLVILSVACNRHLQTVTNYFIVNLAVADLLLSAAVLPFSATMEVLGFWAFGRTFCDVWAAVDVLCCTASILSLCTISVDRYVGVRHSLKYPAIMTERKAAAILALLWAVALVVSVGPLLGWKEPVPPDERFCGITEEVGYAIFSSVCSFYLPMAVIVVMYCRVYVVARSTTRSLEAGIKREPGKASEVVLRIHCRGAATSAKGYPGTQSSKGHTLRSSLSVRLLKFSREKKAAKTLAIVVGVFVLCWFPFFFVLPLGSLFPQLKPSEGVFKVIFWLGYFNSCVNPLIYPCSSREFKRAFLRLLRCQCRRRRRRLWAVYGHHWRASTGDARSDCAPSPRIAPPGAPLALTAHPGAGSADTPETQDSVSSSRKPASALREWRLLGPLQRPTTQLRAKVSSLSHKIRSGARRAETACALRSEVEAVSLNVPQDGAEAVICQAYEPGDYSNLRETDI

[5] = target: T4, Alpha-2A adrenergic receptor (Homo sapiens, UniProt P08913); assay: In vitro binding affinity towards alpha-2A adrenergic receptor of human clone in radioligand binding assay
T4 sequence (P08913 whole entry): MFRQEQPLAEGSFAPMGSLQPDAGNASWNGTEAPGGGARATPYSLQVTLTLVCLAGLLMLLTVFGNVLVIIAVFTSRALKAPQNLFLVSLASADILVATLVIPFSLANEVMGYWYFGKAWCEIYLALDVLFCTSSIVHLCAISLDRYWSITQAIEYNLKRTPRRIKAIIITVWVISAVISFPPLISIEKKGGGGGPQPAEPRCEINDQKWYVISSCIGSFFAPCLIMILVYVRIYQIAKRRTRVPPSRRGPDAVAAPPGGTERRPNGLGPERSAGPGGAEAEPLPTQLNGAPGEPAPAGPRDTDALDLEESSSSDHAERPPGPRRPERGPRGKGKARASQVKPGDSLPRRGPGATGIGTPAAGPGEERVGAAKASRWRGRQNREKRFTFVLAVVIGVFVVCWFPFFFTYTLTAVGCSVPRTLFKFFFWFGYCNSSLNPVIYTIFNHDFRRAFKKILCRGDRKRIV

[6] = target: T5, Alpha-1D adrenergic receptor (Rattus norvegicus) (UniProt P23944); assay: Functional agonism of the compounds to constrict tissue containing the alpha-1D adrenergic receptor in rat aorta; assay type: tissue-based
T5 sequence (whole entry): T3 sequence (P23944 whole entry)
Summary of the method: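 Agonist dose–response curves were run on isolated tissue: rabbit urethra for α1A, rat spleen for α1B, and rat aorta for α1D.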

[7] = target: T6, Alpha-1A adrenergic receptor (Oryctolagus cuniculus) (UniProt O02824); assay: Efficacy relative to phenylephrine (PE) to constrict tissue containing the alpha-1A adrenergic receptor in rabbit urethra; assay type: functional, tissue-based
T6 sequence (whole entry): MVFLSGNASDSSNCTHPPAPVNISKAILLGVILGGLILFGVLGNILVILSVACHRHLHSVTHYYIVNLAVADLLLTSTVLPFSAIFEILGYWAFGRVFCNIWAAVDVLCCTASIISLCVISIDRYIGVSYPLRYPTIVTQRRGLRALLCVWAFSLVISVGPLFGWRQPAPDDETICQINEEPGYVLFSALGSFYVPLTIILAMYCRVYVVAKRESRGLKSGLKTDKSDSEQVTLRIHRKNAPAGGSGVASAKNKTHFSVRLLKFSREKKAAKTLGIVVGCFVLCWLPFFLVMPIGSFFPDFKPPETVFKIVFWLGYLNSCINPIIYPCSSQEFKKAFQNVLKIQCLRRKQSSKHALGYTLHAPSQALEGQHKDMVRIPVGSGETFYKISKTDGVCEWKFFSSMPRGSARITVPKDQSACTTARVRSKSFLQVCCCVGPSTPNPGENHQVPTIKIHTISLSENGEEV
Summary of the method: (§3)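 α1-agonist dose–response curves in isolated tissue: rabbit urethra (α1A), rat spleen (α1B), rat aorta (α1D). Agonist potency and efficacy read from the concentration–response curves.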

Canis familiaris [8] = assay: Uroselectivity was determined by measuring effective dose required for 5 mmHg increase of intraurethral pressure (IUP) in vivo in dog; assay type: functional, Canis lupus familiaris; summary of the method: as §1
[9] = target: T5, Alpha-1D adrenergic receptor (Rattus norvegicus); assay: Efficacy relative to phenylephrine (PE) constrict tissue containing the alpha-1D adrenergic receptor in rat aorta; assay type: functional, tissue-based; summary of the method: as §3
[10] = target: Alpha adrenergic receptor 1A and 1D (Rattus norvegicus) (UniProt P23944+P43140); assay: Selectivity is ratio of pKi (binding affinity) of Alpha-1D to that of alpha1A; assay type: protein assay
[11] = target: Alpha-1A adrenergic receptor (Oryctolagus cuniculus) (UniProt O02824); assay: Functional agonism of the compounds to constrict tissue containing the alpha-1A adrenergic receptor in rabbit urethra; Inactive
[12] = target: T7, Alpha-1A adrenergic receptor (Rattus norvegicus, UniProt P43140); assay: In vitro binding affinity towards alpha-1A adrenergic receptor of rat submaxillary gland in radioligand binding assay; summary of the method: as §2
T7 sequence (P43140 whole entry): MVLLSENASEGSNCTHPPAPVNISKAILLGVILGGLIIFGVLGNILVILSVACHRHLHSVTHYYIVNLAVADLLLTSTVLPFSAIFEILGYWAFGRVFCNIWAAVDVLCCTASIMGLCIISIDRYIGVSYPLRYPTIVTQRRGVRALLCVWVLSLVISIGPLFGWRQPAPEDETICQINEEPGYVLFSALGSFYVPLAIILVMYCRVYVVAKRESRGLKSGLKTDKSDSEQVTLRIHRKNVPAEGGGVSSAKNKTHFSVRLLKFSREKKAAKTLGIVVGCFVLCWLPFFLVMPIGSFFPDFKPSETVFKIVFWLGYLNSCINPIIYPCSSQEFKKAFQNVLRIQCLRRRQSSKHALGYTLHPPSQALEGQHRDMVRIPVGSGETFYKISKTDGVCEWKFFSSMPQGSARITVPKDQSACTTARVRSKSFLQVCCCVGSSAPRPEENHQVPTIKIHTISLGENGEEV

[13] = target: Alpha adrenergic receptor 1A and 1B (Rattus norvegicus) (UniProt P15823+P43140); assay: Selectivity is ratio of pKi (binding affinity) of alpha-1B receptor to that of alpha-1A receptor.; assay type: protein assay
Rattus norvegicus = species on record: Rattus norvegicus; assay: Relative affinities for alpha2B and alpha1A receptors
[14] = target: T8, Alpha-1A adrenergic receptor (Bos taurus, UniProt P18130); assay: In vitro binding affinity towards alpha-1A adrenergic receptor of bovine clone in radioligand binding assay
T8 sequence (P18130 whole entry): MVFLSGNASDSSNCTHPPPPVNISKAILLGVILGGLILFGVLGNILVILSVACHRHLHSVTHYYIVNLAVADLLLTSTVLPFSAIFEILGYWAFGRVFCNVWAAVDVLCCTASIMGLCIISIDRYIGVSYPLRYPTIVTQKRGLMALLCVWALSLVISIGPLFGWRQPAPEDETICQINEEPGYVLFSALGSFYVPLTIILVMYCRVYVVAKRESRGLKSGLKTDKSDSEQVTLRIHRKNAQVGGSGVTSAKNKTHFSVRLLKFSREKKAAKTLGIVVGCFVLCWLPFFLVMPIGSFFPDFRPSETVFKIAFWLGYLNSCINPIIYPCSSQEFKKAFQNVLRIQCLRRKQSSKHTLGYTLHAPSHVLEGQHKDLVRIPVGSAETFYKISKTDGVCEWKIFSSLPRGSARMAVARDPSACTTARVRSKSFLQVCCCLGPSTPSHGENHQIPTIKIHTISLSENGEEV

[15] = Relative affinities for alpha-2a and alpha-1A receptors
[16] = target: T9, Alpha-2A adrenergic receptor (Rattus norvegicus) (UniProt P22909); assay: Efficacy relative to clonidine to constrict tissue containing the alpha-2A adrenergic receptor in rat prostatic vas deferens
T9 sequence (whole entry): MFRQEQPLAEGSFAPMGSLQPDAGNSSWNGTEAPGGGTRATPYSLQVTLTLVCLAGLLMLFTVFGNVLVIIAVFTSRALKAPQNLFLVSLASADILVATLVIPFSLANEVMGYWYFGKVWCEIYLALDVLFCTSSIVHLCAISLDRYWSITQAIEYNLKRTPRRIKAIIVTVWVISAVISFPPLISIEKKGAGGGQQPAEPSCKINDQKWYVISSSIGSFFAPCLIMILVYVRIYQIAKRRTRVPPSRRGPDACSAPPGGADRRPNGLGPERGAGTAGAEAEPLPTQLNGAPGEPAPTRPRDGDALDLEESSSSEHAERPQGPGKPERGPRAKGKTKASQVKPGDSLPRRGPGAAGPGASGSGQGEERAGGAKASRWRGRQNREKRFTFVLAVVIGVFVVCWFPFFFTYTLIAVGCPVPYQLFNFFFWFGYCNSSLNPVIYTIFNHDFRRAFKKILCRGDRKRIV

Canis familiaris [17] = species on record: Canis familiaris; assay: Ratio of MAP ED delta20 to that of IUP ED delta5
[18] = target: T9, Alpha-2A adrenergic receptor (Rattus norvegicus); assay: Functional agonism to constrict tissue containing alpha-2A adrenergic receptor in rat prostatic vas deferens; assay type: tissue-based
[19] = Selectivity is ratio of efficacy of alpha-2A to that of alpha1A adrenoceptor; assay type: functional
[20] = target: T6, Alpha-1A adrenergic receptor (Oryctolagus cuniculus); assay: Functional agonism of the compounds to constrict tissue containing the alpha-1A adrenergic receptor in rabbit urethra; assay type: tissue-based; summary of the method: as §3

Chain of Alpha adrenergic receptor 1A and 1B (Rattus norvegicus) (P15823 whole entry, looked up, one chain of several): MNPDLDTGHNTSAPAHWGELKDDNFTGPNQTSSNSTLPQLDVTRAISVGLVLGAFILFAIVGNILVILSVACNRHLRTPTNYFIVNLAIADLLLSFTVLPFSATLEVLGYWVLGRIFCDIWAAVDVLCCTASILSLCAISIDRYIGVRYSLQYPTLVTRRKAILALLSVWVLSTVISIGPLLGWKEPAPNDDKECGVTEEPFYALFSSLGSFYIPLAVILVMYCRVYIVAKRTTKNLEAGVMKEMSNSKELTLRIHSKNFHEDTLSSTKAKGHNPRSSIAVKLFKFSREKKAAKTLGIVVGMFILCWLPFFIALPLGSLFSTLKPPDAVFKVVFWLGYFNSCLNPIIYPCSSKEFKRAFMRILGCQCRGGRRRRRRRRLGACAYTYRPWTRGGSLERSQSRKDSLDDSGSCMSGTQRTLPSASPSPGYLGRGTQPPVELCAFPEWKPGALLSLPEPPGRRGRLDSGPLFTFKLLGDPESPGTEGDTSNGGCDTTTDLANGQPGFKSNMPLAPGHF

For `CS(=O)(=O)Nc1c(O)ccc2c1CCCC2C1=NCCN1` (stereo not drawn), the “ED delta20” value (Canis familiaris [1]) was 0.27 nM/kg, the Ki [2] was 2.95 µM and the Ki [3] was 0.245 µM. The Ki [4] was 1.48 µM, the Ki [5] was 0.0331 µM and the pD2 [6] was 5.59. For the same molecule, the Efficacy [7] was 88%, the “ED delta5” value (Canis familiaris [8]) was 0.16 nM/kg and the Efficacy [9] was 100%.

In the case of `CCS(=O)(=O)Nc1cccc2c1CCCC2CN` (stereo not drawn), the Selectivity [10] is reported as > 10, the Ki [2] is reported as > 10 µM and the pD2 [11] is reported as “inactive”. For the same molecule, the Ki [12] was 0.794 µM, the Ki [4] was > 10 µM and the Selectivity [13] was > 10.

For `CCS(=O)(=O)Nc1ccc2c(c1)C(c1c[nH]cn1)CCC2` (stereo not drawn), the Selectivity [10] was 0.2, the Ki [2] was 1.35 µM and the Ki [3] was 0.0224 µM. For the same molecule, the Ki [4] was 0.339 µM, the Selectivity [13] was 1 and the Ki [5] was 0.0229 µM. For the same molecule, the Selectivity (Rattus norvegicus) was 0.02, the Ki [14] was 2.04 µM and the Selectivity [15] was 0.02.

In the case of `CCS(=O)(=O)Nc1cccc2c1CCCC2c1c[nH]cn1` (single isomer, unassigned; (+)), the “ED delta20” value (Canis familiaris [1]) is reported as 34 nM/kg, the Efficacy [16] is reported as 66% and the Ratio (Canis familiaris [17]) is reported as 3.3. For the same molecule, the pD2 [18] was 5.95, the Selectivity [10] was 20 and the Ki [2] was 1.32 µM. For the same molecule, the Ki [3] was 1.7 µM, the Selectivity [19] was 7 and the pD2 [20] was 6.77. The Selectivity [13] was 30, the Ki [5] was 0.132 µM and the Efficacy [7] was 71%. For the same molecule, the Selectivity (Rattus norvegicus) was 40 and the Selectivity [15] was 3.
